Active and inactive are the calls of the source. The rule behind the calls is not given here.
How the values were obtained:
[1] = target: T1, Proteasome Macropain subunit MB1 (Homo sapiens) (UniProt P28074); assay: Inhibition of chymotrypsin-like activity of human 20S proteasome beta 5 subunit assessed as Suc-Leu-Leu-Val-Tyr-AMC substrate hydrolysis at 20 uM after 10 mins by fluorometric analysis
T1 sequence (whole entry): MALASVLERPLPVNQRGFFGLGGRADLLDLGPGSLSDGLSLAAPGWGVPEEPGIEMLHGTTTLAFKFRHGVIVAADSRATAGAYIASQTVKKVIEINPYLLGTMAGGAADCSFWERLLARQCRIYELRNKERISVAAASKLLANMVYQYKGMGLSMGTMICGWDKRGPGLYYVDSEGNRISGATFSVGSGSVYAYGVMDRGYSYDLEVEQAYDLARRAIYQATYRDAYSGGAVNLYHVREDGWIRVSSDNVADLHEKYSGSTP
Method in brief: (§1)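 Single-concentration preliminary screen of human 20S proteasome activity. An equivalent amount of DMSO served as negative control. AMC release read by fluorescence at 30 °C (ex 380/em 460 nm). Percent inhibition was recorded, and at least 40% inhibition triggered full Ki assays.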

[2] = target: Cathepsin B (Homo sapiens) (UniProt P07858); assay: Inhibition of cathepsin B (unknown origin) assessed as Cbz-Phe-Arg-AMC substrate hydrolysis
NCI60 = assay: Cytotoxicity against human NCI60 cells at 10^-5 M; assay type: functional, cell-based
[3] = target: Chymotrypsinogen A (Bos taurus) (UniProt P00766); assay: (§2) Inhibition of bovine pancreatic alpha-chymotrypsin activity assessed as Suc-Leu-Leu-Val-Tyr-AMC substrate hydrolysis after 10 mins
Method in brief: (§3)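 Bovine pancreatic α-chymotrypsin in 50 mM Tris pH 8.0 with 100 mM NaCl, 5 mM EDTA and 7.5% DMSO. Suc-Leu-Leu-Val-Tyr-AMC at 75 (final) as substrate. AMC release was followed over 10 min.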

[4] = target: T2, Proteasome Macropain subunit MB1 (Homo sapiens, UniProt P28074); assay: Inhibition of chymotrypsin-like activity of human 20S proteasome beta 5 subunit assessed as Suc-Leu-Leu-Val-Tyr-AMC substrate hydrolysis after 10 mins by fluorometric analysis
T2 sequence (P28074 whole entry): T1 sequence (whole entry)
Method in brief: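 Human 20S proteasome at 0.004 mg mL-1 final, incubated at 30 °C with varied inhibitor concentrations. Buffer: 50 mM Tris pH 7.5, 10 mM NaCl, 25 mM KCl, 1 mM MgCl2, 0.03% SDS, 5% DMSO. Ki from progress-curve slopes fitted to a 4-parameter IC50 equation, Ki = IC50/(1+[S]/Km), Km measured separately. Mean of three.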

[5] = target: T3, Proteasome component C5 (Homo sapiens) (UniProt P20618); assay: Inhibition of caspase-like activity of human 20S proteasome beta 1 subunit assessed as Cbz-Leu-Leu-Glu-AMC substrate hydrolysis at 20 uM after 10 mins by fluorometric analysis; method in brief: as §1
T3 sequence (whole entry): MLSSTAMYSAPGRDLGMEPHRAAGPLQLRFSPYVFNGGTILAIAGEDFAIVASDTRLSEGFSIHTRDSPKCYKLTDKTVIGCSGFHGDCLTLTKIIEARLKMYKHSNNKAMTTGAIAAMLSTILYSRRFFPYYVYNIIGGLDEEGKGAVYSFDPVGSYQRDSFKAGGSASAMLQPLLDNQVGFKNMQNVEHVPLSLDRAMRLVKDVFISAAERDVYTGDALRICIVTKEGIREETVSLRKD

Chymotrypsinogen A = Chymotrypsinogen A (Bos taurus, UniProt P00766); assay: as §2; method in brief: as §3

SMILES	inhibition [1] [%]	inhibition [2]	inhibition [3]	Ki [4] [µM]	inhibition [5] [%]	Ki (Chymotrypsinogen A) [µM]	Activity (NCI60)
CCN(CC)c1ccn(CC(=O)N[C@@H](CC(C)C)B(O)O)c(=O)c1	100	–	–	–	–	–	–
CC(C)CCNC(=O)Cn1ccc(N2CCOCC2)cc1=O	42	inactive	inactive	7.67	–	–	inactive
CC(C)C[C@H](NC(=O)[C@H](Cc1ccccc1)NC(=O)c1cnccn1)B(O)O	100	inactive	inactive	–	–	–	inactive
CC(C)CCNC(=O)[C@H](C)n1ccc2ncccc2c1=O	35	inactive	inactive	–	–	–	inactive
CC(C)C[C@H](NC(=O)[C@H](C)n1ccc2ncccc2c1=O)B(O)O	100	–	–	–	–	–	–
CC(C)CCNC(=O)Cn1ccc2c(c1=O)CCCN2	45	inactive	inactive	10.1	–	–	inactive
CCN(CC)c1ccn(CC(=O)NCCC(C)C)c(=O)c1	28	inactive	inactive	–	–	–	inactive
COc1ccc(NC(=O)Cn2ccccc2=O)cc1	32	inactive	inactive	–	–	–	inactive
CC(C)C[C@H](NC(=O)Cn1ccc2ncccc2c1=O)B(O)O	100	–	–	–	–	–	–
CC(C)CCNC(=O)Cn1ccc2ncccc2c1=O	10	inactive	inactive	–	–	–	inactive
O=C(Cn1ccccc1=O)NC12CC3CC(CC(C3)C1)C2	86	inactive	inactive	7.55	> 50	–	inactive
CC(C)CCNC(=O)Cn1cc(Br)c2ncccc2c1=O	56	inactive	inactive	0.56	–	–	inactive
CC(C)C[C@H](NC(=O)Cn1ccc2c(c1=O)CCCN2C)B(O)O	84	–	–	–	–	–	–
O=C(Cn1ccccc1=O)NCc1ccccc1	15	inactive	inactive	–	–	–	inactive
CC(C)C[C@H](NC(=O)Cn1cc(Br)c2ncccc2c1=O)B(O)O	100	–	–	–	–	–	–
CC(C)CCNC(=O)Cn1ccc2c(c1=O)CCCN2C	7	inactive	inactive	–	–	–	inactive
CC(C)CCNC(=O)Cn1ccc(N2CCCCC2)cc1=O	27	inactive	inactive	–	–	–	inactive

Further lines, with some results ahead:

inhibition [1] [%]	inhibition [2]	inhibition [3]	Ki [4] [µM]	inhibition [5] [%]	Ki (Chymotrypsinogen A) [µM]	SMILES	Activity (NCI60)
97	–	–	–	–	–	CC(C)C[C@H](NC(=O)Cn1ccc(Nc2ccccc2)cc1=O)B(O)O	–
23	inactive	inactive	–	–	–	O=C(Cn1ccccc1=O)Nc1ccccc1	inactive
21	inactive	inactive	–	–	–	O=C(Cn1ccccc1=O)Nc1ccccc1C(=O)c1ccccc1	inactive
9	inactive	inactive	–	–	–	O=C(Cn1ccc(Nc2ccccc2)cc1=O)Nc1ccccc1	inactive
13	inactive	inactive	–	–	–	O=C(Cn1ccc(Nc2ccccc2)cc1=O)NC12CC3CC(CC(C3)C1)C2	inactive
16	inactive	inactive	–	–	–	O=C(Cn1ccc(Nc2ccccc2)cc1=O)NCc1ccccc1	inactive
72	inactive	inactive	1.48	> 50	–	COc1ccc(NC(=O)Cn2ccc(Nc3ccccc3)cc2=O)cc1	inactive
87	inactive	inactive	0.33	–	–	CC(C)CCNC(=O)Cn1ccc(Nc2ccccc2)cc1=O	inactive
67	inactive	–	8.03	–	6.65	O=C(Cn1ccc(Nc2ccccc2)cc1=O)Nc1ccccc1C(=O)c1ccccc1	inactive
